ChEMBL document CHEMBL1127523, “Design and synthesis of side-chain conformationally restricted phenylalanines and their use for structure-activity studies on tachykinin NK-1 receptor” (J Med Chem, 1994)
Starred links: 1 amine or outer side, 2 acyl side, 3 side chain; linkers in the order of their positions; H or OH if unused. Non-standard residues stand in square brackets, D forms with d. Residues, ends and D or L forms follow the SMILES beside them. Gly(9-fluorenyl) = N[C@H](C(=O)O)C1c2ccccc2-c2ccccc21; X1 = O=C([C@@H](N[*:1])C1CCc2ccccc21)[*:2]; Dip = N[C@H](C(=O)O)C(c1ccccc1)c1ccccc1

Tests used:
[1] = organism: Cavia porcellus; test: (§1) pKB value of compound was determined in presence of antagonist RP-67580 at conc. of 10e-7 M; format: functional
[2] = organism: Cavia porcellus; test: as §1; format: functional; remark: listed apart in the source
Method in brief: (§2)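 Guinea pig ileum strips (1 cm, terminal portion, males 300–400 g) in oxygenated Tyrode at 37 °C, 1 g tension. Agonist added cumulatively, doubling bath concentration at each steady response. Antagonist RP-67,580, one concentration (10⁻⁷ M), preincubated 5 min before first agonist addition. pKB = log(dose ratio − 1) − log([antagonist]); three independent determinations.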

[3] = organism: Cavia porcellus; test: pKb value of compound was determined in presence of antagonist RP-67580 at conc. of 10e-7 M; format: functional; method in brief: as §2
[4] = organism: Cavia porcellus; test: Concentration required to inhibit nonspecific binding of [125I]BH-SP to guinea pig ileal membranes; format: functional
[5] = target: T1, Neuromedin-K receptor (Rattus norvegicus, UniProt P16177); test: Concentration required to inhibit the specific binding of [125I]BH-ELE to Neurokinin-3 (NK-3) receptor in rat brain synaptosomes; format: subcellular
T1 sequence (P16177 whole entry): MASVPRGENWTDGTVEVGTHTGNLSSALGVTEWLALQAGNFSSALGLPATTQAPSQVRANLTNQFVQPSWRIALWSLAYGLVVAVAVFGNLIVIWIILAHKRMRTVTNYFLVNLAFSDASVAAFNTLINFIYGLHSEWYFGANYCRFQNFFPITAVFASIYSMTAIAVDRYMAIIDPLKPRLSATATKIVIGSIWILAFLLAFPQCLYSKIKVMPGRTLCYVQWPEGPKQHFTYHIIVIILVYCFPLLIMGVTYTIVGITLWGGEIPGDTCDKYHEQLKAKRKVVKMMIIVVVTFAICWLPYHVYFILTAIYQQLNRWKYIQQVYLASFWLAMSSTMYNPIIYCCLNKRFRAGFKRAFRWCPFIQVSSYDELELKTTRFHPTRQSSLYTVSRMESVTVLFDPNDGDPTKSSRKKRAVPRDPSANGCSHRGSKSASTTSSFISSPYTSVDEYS
Method in brief: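 Rat brain synaptosomes in Krebs-Ringer phosphate buffer with BSA, bacitracin and glucose. Incubated 15 min at 20 °C with 40 pM [125I]BHELE and increasing peptide concentrations, gamma counted. Triplicates, two to eight independent experiments; nonspecific binding defined with eledoisin 10⁻⁶ M. IC50 estimated from Hill plots of titration curves.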

[6] = organism: Cavia porcellus; test: Effective concentration required for its inhibition of nonspecific binding to guinea pig ileal membranes; format: functional
[7] = target: Substance-P receptor (Rattus norvegicus, UniProt P14600); test: Concentration required to inhibit the specific binding of [125I]BH-SP to Neurokinin-1 (NK-1) receptor in rat brain synaptosomes; format: subcellular
Sequence of Substance-P receptor (P14600 whole entry): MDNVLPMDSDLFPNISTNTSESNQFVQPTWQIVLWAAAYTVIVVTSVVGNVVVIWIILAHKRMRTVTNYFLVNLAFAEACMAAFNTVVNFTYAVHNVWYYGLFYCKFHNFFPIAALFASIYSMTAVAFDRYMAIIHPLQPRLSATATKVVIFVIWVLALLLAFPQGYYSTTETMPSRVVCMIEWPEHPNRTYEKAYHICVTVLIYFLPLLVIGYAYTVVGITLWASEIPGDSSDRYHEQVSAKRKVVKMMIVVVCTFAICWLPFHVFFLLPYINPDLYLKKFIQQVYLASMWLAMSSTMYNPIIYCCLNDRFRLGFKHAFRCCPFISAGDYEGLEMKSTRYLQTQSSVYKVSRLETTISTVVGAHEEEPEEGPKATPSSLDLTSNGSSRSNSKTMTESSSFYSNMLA

[8] = target: T2, Substance-K receptor (Rattus norvegicus, UniProt P16610); test: Concentration required to inhibit the specific binding of [3H]NKA to Neurokinin-2 (NK-2) receptor in rat duodenum membranes
T2 sequence (P16610 whole entry): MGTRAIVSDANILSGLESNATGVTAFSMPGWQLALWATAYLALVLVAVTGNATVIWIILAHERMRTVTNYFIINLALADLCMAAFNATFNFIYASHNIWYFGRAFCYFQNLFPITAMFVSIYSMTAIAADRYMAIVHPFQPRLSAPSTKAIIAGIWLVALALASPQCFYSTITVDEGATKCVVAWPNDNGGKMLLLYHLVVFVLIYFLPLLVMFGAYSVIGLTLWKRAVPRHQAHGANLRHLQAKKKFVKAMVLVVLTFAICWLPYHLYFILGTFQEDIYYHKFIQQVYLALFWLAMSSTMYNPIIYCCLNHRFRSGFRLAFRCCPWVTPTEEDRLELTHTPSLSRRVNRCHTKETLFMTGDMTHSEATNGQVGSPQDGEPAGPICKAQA

Compound | pKb [1] | also measured
CSCC[C@H](NC(=O)[C@H](CC(C)C)NC(=O)CNC(=O)[C@@H](NC(=O)[C@H](Cc1ccccc1)NC(=O)[C@H](CCC(N)=O)NC(=O)[C@H](CCC(N)=O)NC(=O)[C@@H]1CCCN1C(=O)[C@H](CCCCN)NC(=O)[C@@H]1CCCN1C(=O)[C@@H](N)CCCN=C(N)N)C(c1ccccc1)c1ccccc1)C(N)=O | 6.9 | –
CSCC[C@H](NC(=O)[C@H](CC(C)C)NC(=O)CNC(=O)[C@H](Cc1ccccc1)NC(=O)[C@H](CCc1ccccc1)NC(=O)[C@H](CCC(N)=O)NC(=O)[C@H](CCC(N)=O)NC(=O)[C@@H]1CCCN1C(=O)[C@H](CCCCN)NC(=O)[C@@H]1CCCN1C(=O)[C@@H](N)CCCN=C(N)N)C(N)=O | 7.25 | –
CSCC[C@H](NC(=O)[C@H](CC(C)C)NC(=O)[C@@H]1CCCN1C(=O)[C@@H](NC(=O)[C@H](Cc1ccccc1)NC(=O)[C@H](CCC(N)=O)NC(=O)[C@H](CCC(N)=O)NC(=O)[C@@H]1CCCN1C(=O)[C@H](CCCCN)NC(=O)[C@@H]1CCCN1C(=O)[C@@H](N)CCCN=C(N)N)C(c1ccccc1)c1ccccc1)C(N)=O (H-RPKPQQF[Dip]PLM-NH2) | – | pKB [2]: 7.25
CSCC[C@H](NC(=O)[C@H](CC(C)C)NC(=O)CNC(=O)[C@H](Cc1ccccc1)NC(=O)[C@@H](NC(=O)[C@H](CCC(N)=O)NC(=O)[C@H](CCC(N)=O)NC(=O)[C@@H]1CCCN1C(=O)[C@H](CCCCN)NC(=O)[C@@H]1CCCN1C(=O)[C@@H](N)CCCN=C(N)N)C1c2ccccc2-c2ccccc21)C(N)=O | 7.1 | –
CSCC[C@H](NC(=O)[C@H](CC(C)C)NC(=O)[C@@H]1CCCN1C(=O)[C@H](Cc1ccccc1)NC(=O)[C@H](Cc1ccccc1)NC(=O)[C@H](CCC(N)=O)NC(=O)[C@H](CCC(N)=O)NC(=O)[C@@H]1CCCN1C(=O)[C@H](CCCCN)NC(=O)[C@@H]1CCCN1C(=O)[C@@H](N)CCCN=C(N)N)C(N)=O | 6.97 | –
CSCC[C@H](NC(=O)[C@H](CC(C)C)NC(=O)CNC(=O)[C@H](Cc1ccccc1)NC(=O)[C@@H](NC(=O)[C@H](CCC(N)=O)NC(=O)[C@H](CCC(N)=O)NC(=O)[C@@H]1CCCN1C(=O)[C@H](CCCCN)NC(=O)[C@@H]1CCCN1C(=O)[C@@H](N)CCCN=C(N)N)[C@@H]1CCc2ccccc21)C(N)=O [listing 1 of 2 here] | 7.06 | –
CSCC[C@H](NC(=O)[C@H](CC(C)C)NC(=O)CNC(=O)[C@@H](NC(=O)[C@@H](NC(=O)[C@H](CCC(N)=O)NC(=O)[C@H](CCC(N)=O)NC(=O)[C@@H]1CCCN1C(=O)[C@H](CCCCN)NC(=O)[C@@H]1CCCN1C(=O)[C@@H](N)CCCN=C(N)N)C1CCc2ccccc21)C1c2ccccc2-c2ccccc21)C(N)=O (some centres undefined) (H-RPKPQQ[X1][Gly(9-fluorenyl)]GLM-NH2) | – | pKb [3]: 7.1
CSCC[C@H](NC(=O)[C@H](CC(C)C)NC(=O)CNC(=O)[C@H](Cc1ccccc1)NC(=O)/C(=C\c1ccccc1)NC(=O)[C@H](CCC(N)=O)NC(=O)[C@H](CCC(N)=O)NC(=O)[C@@H]1CCCN1C(=O)[C@H](CCCCN)NC(=O)[C@@H]1CCCN1C(=O)[C@@H](N)CCCN=C(N)N)C(N)=O | 7.15 | –
CSCC[C@H](NC(=O)[C@H](CC(C)C)NC(=O)CNC(=O)[C@H](Cc1ccccc1)NC(=O)[C@@H](NC(=O)[C@H](CCC(N)=O)NC(=O)[C@H](CCC(N)=O)NC(=O)[C@@H]1CCCN1C(=O)[C@H](CCCCN)NC(=O)[C@@H]1CCCN1C(=O)[C@@H](N)CCCN=C(N)N)[C@@H]1CCc2ccccc21)C(N)=O [listing 2 of 2 here] | – | IC50 [4]: 23 nM; IC50 [5]: 2100 nM; EC50 [6]: 6.9 nM; IC50 [7]: 54 nM; IC50 [8]: 530 nM
CSCC[C@H](NC(=O)[C@H](CC(C)C)NC(=O)CNC(=O)[C@H](Cc1ccccc1)NC(=O)[C@@H](NC(=O)[C@H](CCC(N)=O)NC(=O)[C@H](CCC(N)=O)NC(=O)[C@@H]1CCCN1C(=O)[C@H](CCCCN)NC(=O)[C@@H]1CCCN1C(=O)[C@@H](N)CCCN=C(N)N)C1CCc2cc3ccccc3cc21)C(N)=O (some centres undefined) | 7.3 | –
